Source: ChEMBL document CHEMBL1129566 (J Med Chem, 1996)
In brackets after ≈: the same amount, converted by molar mass.

Tests used:
Streptococcus pneumoniae [1] = assay: Inhibitory concentration against purified PBP2x from Streptococcus pneumoniae; assay type: functional
Procedure, shortened: (§1)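 PBPs purified to homogeneity. IC50 measured by competition with fluorescent dansyl-penicillin or a coumarin analogue probe. Protein-bound fluorescence determined after TCA precipitation, filtration on glass fibre filters and drying, read on a fluorimeter.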

Enterococcus durans = assay: Inhibitory concentration against purified beta-Lactam resistant PBP5 from Enterococcus durans; assay type: functional; procedure, shortened: as §1
Streptococcus pneumoniae [2] = assay: Inhibitory concentration against purified cephalosporin-resistant PBP2x.505 from Streptococcus pneumoniae; assay type: functional; procedure, shortened: as §1
Streptococcus pneumoniae [3] = assay: Inhibitory concentration against purified cephalosporin-resistant PBP2x.604 from Streptococcus pneumoniae; assay type: functional; procedure, shortened: as §1
Escherichia coli [4] = assay: Inhibitory concentration against purified penicillin-binding protein(PBP) 1bgamma of Escherichia coli; assay type: functional
Procedure, shortened: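 PBP purified to homogeneity. IC50 from competition with dansyl-penicillin or a coumarin analogue; protein-bound fluorescence recovered by TCA precipitation and glass-fibre filtration, then read by fluorimetry after drying.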

[5] = test system: Staphylococcus epidermidis; assay: Inhibitory concentration against purified beta-Lactam-resistant PBP2 from Staphylococcus epidermidis; assay type: functional; procedure, shortened: as §1
Staphylococcus aureus [6] = assay: In vitro minimum inhibitory concentration required to produce antibacterial activity against Staphylococcus aureus 743 MRSA; assay type: functional
Procedure, shortened: (§2)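 Two-fold agar dilution on Mueller-Hinton agar. Overnight broth cultures diluted in fresh broth to […]; 10⁴ CFU/spot applied by inoculating apparatus onto plates with graded drug concentrations. Incubated 18 h at 37 °C; MIC taken as the lowest concentration giving complete growth inhibition.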

Enterobacter cloacae = assay: In vitro minimum inhibitory concentration required to produce antibacterial activity against Enterobacter cloacae 908SSI; assay type: functional; procedure, shortened: as §2
Staphylococcus aureus [7] = assay: In vitro minimum inhibitory concentration required to produce antibacterial activity against Staphylococcus aureus 887MSSA; assay type: functional; procedure, shortened: as §2
Pseudomonas aeruginosa [8] = assay: (§3) In vitro minimum inhibitory concentration required to produce antibacterial activity against Pseudomonas aeruginosa ATCC 27853; assay type: functional
Procedure, shortened: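 Two-fold agar dilution on Mueller-Hinton agar. Overnight broth cultures diluted in fresh broth, inoculum 10⁴ CFU/spot applied by inoculating apparatus to plates with graded drug concentrations. Plates incubated 18 h at 37 °C. MIC taken as lowest concentration completely inhibiting growth.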

Escherichia coli [9] = assay: In vitro minimum inhibitory concentration required to produce antibacterial activity against Escherichia coli 25922; assay type: functional; procedure, shortened: as §2
Citrobacter freundii = assay: In vitro minimum inhibitory concentration required to produce antibacterial activity against Citrobacter freundii 902; assay type: functional; procedure, shortened: as §2
Streptococcus pneumoniae [10] = assay: Minimum inhibitory concentration for antibacterial activity against Streptococcus pneumoniae Q19 (pen s); assay type: functional; procedure, shortened: as §2
Streptococcus pneumoniae [11] = assay: In vitro minimum inhibitory concentration required to produce antibacterial activity against Streptococcus pneumoniae 1/37(pen r); assay type: functional; procedure, shortened: as §2
Enterococcus faecalis = assay: In vitro minimum inhibitory concentration required to produce antibacterial activity against Enterococcus faecalis ATCC 29212; assay type: functional; procedure, shortened: as §2
[12] = target: Beta-lactamase (Bacillus licheniformis) (UniProt P00808); assay: Rate of hydrolysis in 0.1 M sodium phosphate buffer at pH=7.0 by Beta lactamase (B.l icheniformis 749/C)
Chain of Beta-lactamase (Bacillus licheniformis) (P00808 whole entry): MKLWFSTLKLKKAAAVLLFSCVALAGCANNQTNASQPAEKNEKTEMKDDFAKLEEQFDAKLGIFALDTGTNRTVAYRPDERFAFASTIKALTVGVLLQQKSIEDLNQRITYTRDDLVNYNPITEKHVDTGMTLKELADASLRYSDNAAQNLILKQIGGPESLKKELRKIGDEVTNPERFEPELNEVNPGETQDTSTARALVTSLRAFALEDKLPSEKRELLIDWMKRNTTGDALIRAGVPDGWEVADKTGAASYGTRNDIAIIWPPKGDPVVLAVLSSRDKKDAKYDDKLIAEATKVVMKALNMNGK
Procedure, shortened: (§4)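 β-Lactamases purified to homogeneity; hydrolysis rate of the cephalosporin substrate measured in 0.1 M sodium phosphate buffer, pH 7.0, by standard methods.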

[13] = target: Beta-lactamase TEM (Escherichia coli) (UniProt P62593); assay: Rate of hydrolysis in 0.1 M sodium phosphate buffer at pH=7.0 by Beta lactamase (TEM-3); procedure, shortened: as §4
Chain of Beta-lactamase TEM (Escherichia coli) (P62593 whole entry): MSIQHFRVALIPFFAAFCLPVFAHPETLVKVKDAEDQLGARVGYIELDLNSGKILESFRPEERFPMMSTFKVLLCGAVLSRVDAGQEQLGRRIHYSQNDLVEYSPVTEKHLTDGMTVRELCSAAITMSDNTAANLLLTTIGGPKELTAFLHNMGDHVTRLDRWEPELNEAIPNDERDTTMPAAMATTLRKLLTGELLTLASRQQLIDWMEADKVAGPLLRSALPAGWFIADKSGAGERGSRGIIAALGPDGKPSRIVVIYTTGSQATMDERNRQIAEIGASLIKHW

[14] = target: Beta-lactamase TEM (Escherichia coli) (UniProt P62593); assay: Rate of hydrolysis in 0.1 M sodium phosphate buffer at pH=7.0 by Beta lactamase (TEM-4); procedure, shortened: as §4
[15] = target: T1, Beta-lactamase SHV-1 (Escherichia coli) (UniProt P0AD63); assay: Rate of hydrolysis in 0.1 M sodium phosphate buffer at pH=7.0 by Beta lactamase (SHV-4); procedure, shortened: as §4
T1 sequence (whole entry): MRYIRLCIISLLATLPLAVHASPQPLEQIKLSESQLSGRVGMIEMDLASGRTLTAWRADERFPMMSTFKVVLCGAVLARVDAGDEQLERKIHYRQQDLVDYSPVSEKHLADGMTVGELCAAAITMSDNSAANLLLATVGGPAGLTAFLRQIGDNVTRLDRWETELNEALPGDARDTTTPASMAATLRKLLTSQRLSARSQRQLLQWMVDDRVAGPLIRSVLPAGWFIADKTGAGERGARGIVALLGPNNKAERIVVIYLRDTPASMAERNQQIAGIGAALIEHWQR

[16] = target: T1, Beta-lactamase SHV-1 (Escherichia coli); assay: Rate of hydrolysis in 0.1 M sodium phosphate buffer at pH=7.0 by Beta lactamase (SHV-2); procedure, shortened: as §4
Pseudomonas aeruginosa [17] = assay: as §3; assay type: functional; procedure, shortened: as §2; remark: listed apart in the source
[18] = target: Beta-lactamase (Bacillus licheniformis) (UniProt P00808); assay: Rate of hydrolysis in 0.1 M sodium phosphate buffer at pH=7.0 by Beta lactamase (Bacillus licheniformis 749/C); procedure, shortened: as §4
[19] = target: Beta-lactamase (Proteus vulgaris) (UniProt P52664); assay: Rate of hydrolysis in 0.1 M sodium phosphate buffer at pH=7.0 by Beta lactamase (Proteus vulgaris 1028)
Chain of Beta-lactamase (Proteus vulgaris) (P52664 whole entry, looked up): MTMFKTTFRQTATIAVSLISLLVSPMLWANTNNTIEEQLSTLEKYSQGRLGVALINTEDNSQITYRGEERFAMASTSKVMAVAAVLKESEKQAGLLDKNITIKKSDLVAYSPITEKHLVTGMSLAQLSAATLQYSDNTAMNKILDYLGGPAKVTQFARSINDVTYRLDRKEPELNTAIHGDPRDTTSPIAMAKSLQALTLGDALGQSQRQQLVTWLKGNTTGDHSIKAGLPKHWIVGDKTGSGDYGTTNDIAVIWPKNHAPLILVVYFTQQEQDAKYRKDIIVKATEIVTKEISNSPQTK

`C[C@@H](O)[C@H]1C(=O)N2C(C(=O)O)=C(SCCNC=N)C[C@H]12` [IMIPENEM ANHYDROUS] was tested, and the IC50 (Streptococcus pneumoniae [1]) was 0.5 µM, the IC50 (Enterococcus durans) was over 1000 µM and the IC50 (Streptococcus pneumoniae [2]) was 0.5 µM. For the same compound, the IC50 (Streptococcus pneumoniae [3]) was 5.3 µM, the IC50 (Escherichia coli [4]) was 0.01 µM and the IC50 [5] was over 1000 µM.
`CC(C)(O/N=C(\C(=O)N[C@@H]1C(=O)N2C(C(=O)[O-])=C(C[n+]3ccccc3)CS[C@H]12)c1csc(N)n1)C(=O)O` [CEFTAZIDIME] gave an MIC (Staphylococcus aureus [6]) of over 32 µg/mL, an MIC (Enterobacter cloacae) of 1 µg/mL (≈ 1.83 µM) and an MIC (Staphylococcus aureus [7]) of 8 µg/mL (≈ 14.6 µM). For the same compound, the MIC (Pseudomonas aeruginosa [8]) was 1 µg/mL (≈ 1.83 µM), the MIC (Escherichia coli [9]) was 0.25 µg/mL (≈ 0.457 µM) and the MIC (Citrobacter freundii) was 0.5 µg/mL (≈ 0.915 µM). For the same compound, the MIC (Streptococcus pneumoniae [10]) was 0.25 µg/mL (≈ 0.457 µM), the MIC (Streptococcus pneumoniae [11]) was 16 µg/mL (≈ 29.3 µM) and the MIC (Enterococcus faecalis) was over 32 µg/mL.
Compound `CO/N=C(\C(=O)N[C@@H]1C(=O)N2C(C(=O)O)=C(CSc3nc(=O)c(O)nn3C)CS[C@H]12)c1csc(N)n1` [CEFTRIAXONE] has an IC50 (Streptococcus pneumoniae [1]) of 0.5 µM, an IC50 (Enterococcus durans) of over 500 µM and an IC50 (Streptococcus pneumoniae [2]) of 2.5 µM. The Activity (M min-1 (M of enzyme)-1) [12] was 1890, the Activity (M min-1 (M of enzyme)-1) [13] was 79 and the Activity (M min-1 (M of enzyme)-1) [14] was 643. It also gave an Activity (M min-1 (M of enzyme)-1) ([15]; Proteus vulgaris) of 3340, an IC50 (Streptococcus pneumoniae [3]) of 5.5 µM and an MIC (Staphylococcus aureus [6]) of over 32 µg/mL. For the same compound, the MIC (Enterobacter cloacae) was 0.5 µg/mL (≈ 0.902 µM), the IC50 (Escherichia coli [4]) was 0.29 µM and the MIC (Staphylococcus aureus [7]) was 4 µg/mL (≈ 7.21 µM). For the same compound, the MIC (Pseudomonas aeruginosa [8]) was 16 µg/mL (≈ 28.9 µM), the MIC (Escherichia coli [9]) was at most 0.06 µg/mL and the MIC (Citrobacter freundii) was 0.25 µg/mL (≈ 0.451 µM). It also gave an Activity (M min-1 (M of enzyme)-1) [16] of 2310, an MIC (Streptococcus pneumoniae [10]) of at most 0.06 µg/mL and an IC50 [5] of 960 µM. The MIC (Streptococcus pneumoniae [11]) was 2 µg/mL (≈ 3.61 µM) and the MIC (Enterococcus faecalis) was over 32 µg/mL.
`Nc1nc(/C(=N/O)C(=O)N[C@@H]2C(=O)N3C(C(=O)O)=C(/C=C4\CCN(CC(F)(F)F)C4=O)CS[C@H]23)cs1` [RO 25-6833] showed an IC50 (Streptococcus pneumoniae [1]) of 0.3 µM, an MIC (Pseudomonas aeruginosa [17]) of 16 µg/mL (≈ 29.3 µM) and an IC50 (Enterococcus durans) of 8 µM. It also gave an IC50 (Streptococcus pneumoniae [2]) of 0.36 µM, an Activity (M min-1 (M of enzyme)-1) [13] of 14 and an Activity (M min-1 (M of enzyme)-1) [14] of 305. It also gave an Activity (M min-1 (M of enzyme)-1) [15] of 1390, an IC50 (Streptococcus pneumoniae [3]) of 0.87 µM and an MIC (Staphylococcus aureus [6]) of 8 µg/mL (≈ 14.6 µM). It also gave an Activity (M min-1 (M of enzyme)-1) [18] of 906, an MIC (Enterobacter cloacae) of 0.5 µg/mL (≈ 0.915 µM) and an IC50 (Escherichia coli [4]) of 30 µM. The MIC (Staphylococcus aureus [7]) was 1 µg/mL (≈ 1.83 µM), the MIC (Escherichia coli [9]) was at most 0.06 µg/mL and the MIC (Citrobacter freundii) was 0.25 µg/mL (≈ 0.457 µM). The Activity (M min-1 (M of enzyme)-1) [16] was 1580, the Activity (M min-1 (M of enzyme)-1) [19] was 461 and the MIC (Streptococcus pneumoniae [10]) was 0.06 µg/mL (≈ 0.11 µM). The IC50 [5] was 25 µM, the MIC (Streptococcus pneumoniae [11]) was 1 µg/mL (≈ 1.83 µM) and the MIC (Enterococcus faecalis) was 1 µg/mL (≈ 1.83 µM).
